Data: ChEMBL document CHEMBL1156178, “Discovery of novel 6,6-heterocycles as transient receptor potential vanilloid (TRPV1) antagonists” (J Med Chem, 2010)
Values after ≈ are worked out from the molar mass of the structure shown. Active and inactive are the calls of the source. The rule behind the calls is not given here.

Key:
[1] = Solubility in 0.1 N HCL after 4 hrs by HPLC/MS analysis; type: physicochemical
Rattus norvegicus [2] = assay: Clearance in rat at […] iv dose; type: ADME, organism-based; set-up: dose 1.5 mg/kg, route intravenous; details: in vivo
[3] = Metabolic stability in rat liver microsomes assessed as compound remaining at 1 uM after 10 mins by LCMS analysis; type: ADME, Microsome; details: read-out: Activity
Method in brief: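 Compound (1 μM) incubated at 37 °C with 0.5 mg/mL male pooled rat liver microsomes; NADPH added to start the reaction. Aliquots were taken at 0 and 10 min and quenched into ice-cold acetonitrile with internal standard, then centrifuged. Parent was monitored as the M+1 ion by ESI-LCMS in selected-ion mode. Percent remaining was taken as the 10 min/0 min signal ratio, corrected by internal-standard recovery.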

[4] = molecular target: Transient receptor potential cation channel subfamily V member 1 (Homo sapiens, UniProt Q8NER1); assay: Antagonist activity at human recombinant TRPV1 expressed in HEK293 cells assessed as inhibition of capsaicin-induced calcium mobilization by FLIPR assay
Sequence of Transient receptor potential cation channel subfamily V member 1 (Homo sapiens, UniProt Q8NER1) (Q8NER1 whole entry): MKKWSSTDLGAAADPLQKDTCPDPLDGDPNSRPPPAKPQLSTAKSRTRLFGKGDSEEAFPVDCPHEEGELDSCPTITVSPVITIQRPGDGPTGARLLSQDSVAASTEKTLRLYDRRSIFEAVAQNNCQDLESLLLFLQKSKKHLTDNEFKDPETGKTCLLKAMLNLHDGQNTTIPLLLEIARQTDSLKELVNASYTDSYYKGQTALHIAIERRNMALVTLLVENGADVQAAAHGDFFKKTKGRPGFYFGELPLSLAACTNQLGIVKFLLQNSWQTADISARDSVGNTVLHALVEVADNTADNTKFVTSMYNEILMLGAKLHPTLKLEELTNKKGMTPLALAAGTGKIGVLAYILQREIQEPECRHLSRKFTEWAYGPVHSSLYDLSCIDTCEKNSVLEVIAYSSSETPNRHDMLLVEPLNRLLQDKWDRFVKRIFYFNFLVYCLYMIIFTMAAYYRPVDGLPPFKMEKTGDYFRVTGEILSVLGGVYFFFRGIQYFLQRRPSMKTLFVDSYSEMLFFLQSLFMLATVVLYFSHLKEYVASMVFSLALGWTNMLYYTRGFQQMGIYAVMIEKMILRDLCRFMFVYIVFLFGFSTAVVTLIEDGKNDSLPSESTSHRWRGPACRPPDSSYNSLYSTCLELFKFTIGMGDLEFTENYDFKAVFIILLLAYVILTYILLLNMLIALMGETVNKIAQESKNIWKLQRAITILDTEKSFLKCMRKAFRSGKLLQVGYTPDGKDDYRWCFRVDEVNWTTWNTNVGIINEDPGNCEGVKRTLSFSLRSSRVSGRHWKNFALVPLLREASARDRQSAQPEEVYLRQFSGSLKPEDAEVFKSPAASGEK

Rattus norvegicus [5] = assay: Liver blood flow in rat at 1 mg/kg, iv and 1 mg/kg, po; type: ADME, organism-based; details: in vivo
[6] = Tmax in rat at 1 mg/kg, iv and 1 mg/kg, po; type: ADME, organism-based; details: in vivo
[7] = Half life in rat at 1 mg/kg, iv and 1 mg/kg, po; type: ADME, organism-based; details: in vivo
[8] = Clearance in rat at 1 mg/kg, iv and 1 mg/kg, po; type: ADME, organism-based; details: in vivo
[9] = Volume of distribution in rat at 1 mg/kg, iv and 1 mg/kg, po; type: ADME, organism-based; details: in vivo
[10] = Oral bioavailability in rat at 1 mg/kg; type: ADME, organism-based; details: in vivo
[11] = Equilibrium solubility in at pH 7.4; type: physicochemical; details: buffer
MDR1 = assay: Apparent permeability across pig LLC-PK1 cells expressing MDR1; type: ADME, cell-based, Sus scrofa
LLC-PK1 = assay: Efflux ratio of permeability from […] in MDR1 transfected pig LLC-PK1 cells; type: ADME, cell-based, Sus scrofa
[12] = molecular target: Transient receptor potential cation channel subfamily V member 1 (Rattus norvegicus, UniProt O35433); assay: Inhibition of rat TRPV1 at pH 5 to 5.5
Sequence of Transient receptor potential cation channel subfamily V member 1 (Rattus norvegicus, UniProt O35433) (O35433 whole entry): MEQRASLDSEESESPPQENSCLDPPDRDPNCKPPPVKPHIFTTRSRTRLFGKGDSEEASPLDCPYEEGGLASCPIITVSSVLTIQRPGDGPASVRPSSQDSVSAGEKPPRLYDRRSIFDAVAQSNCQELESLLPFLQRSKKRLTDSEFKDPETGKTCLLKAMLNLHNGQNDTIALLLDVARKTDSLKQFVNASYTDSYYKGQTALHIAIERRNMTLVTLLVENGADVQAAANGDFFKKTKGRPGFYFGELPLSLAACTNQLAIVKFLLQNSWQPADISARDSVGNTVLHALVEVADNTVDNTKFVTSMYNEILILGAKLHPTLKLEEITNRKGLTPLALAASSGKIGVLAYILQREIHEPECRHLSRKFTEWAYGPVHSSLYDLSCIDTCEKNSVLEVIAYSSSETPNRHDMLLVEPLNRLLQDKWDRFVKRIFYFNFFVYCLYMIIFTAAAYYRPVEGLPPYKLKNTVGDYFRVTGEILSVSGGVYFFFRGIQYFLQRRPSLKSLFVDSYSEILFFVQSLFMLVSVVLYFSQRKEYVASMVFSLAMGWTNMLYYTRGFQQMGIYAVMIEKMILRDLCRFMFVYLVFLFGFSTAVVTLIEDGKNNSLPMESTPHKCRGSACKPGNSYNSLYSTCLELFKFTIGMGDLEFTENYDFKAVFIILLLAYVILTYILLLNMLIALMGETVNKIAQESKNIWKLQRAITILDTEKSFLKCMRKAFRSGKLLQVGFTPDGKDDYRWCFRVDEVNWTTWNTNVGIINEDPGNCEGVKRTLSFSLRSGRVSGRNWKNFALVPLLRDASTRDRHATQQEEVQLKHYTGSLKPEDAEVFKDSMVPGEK

[13] = Protein binding in rat plasma; type: ADME, cell-free; details: read-out: PPB (converted)
[14] = Ratio of drug level in brain to plasma in rat at 3 mg/kg, po after 1 hr; type: ADME, organism-based; set-up: dose 3 mg/kg, route oral
hERG (KCNH2) = hERG (KCNH2) (Homo sapiens, UniProt Q12809); assay: Inhibition of human ERG expressed in COS7 cells at 10 uM by electrophysiology assay; type: cell-based, COS-7; details: COS7 cells expressing human ERG
[15] = molecular target: Mitogen-activated protein kinase 3 (Homo sapiens, UniProt P27361); assay: Inhibition of human ERK1
Sequence of Mitogen-activated protein kinase 3 (P27361 whole entry): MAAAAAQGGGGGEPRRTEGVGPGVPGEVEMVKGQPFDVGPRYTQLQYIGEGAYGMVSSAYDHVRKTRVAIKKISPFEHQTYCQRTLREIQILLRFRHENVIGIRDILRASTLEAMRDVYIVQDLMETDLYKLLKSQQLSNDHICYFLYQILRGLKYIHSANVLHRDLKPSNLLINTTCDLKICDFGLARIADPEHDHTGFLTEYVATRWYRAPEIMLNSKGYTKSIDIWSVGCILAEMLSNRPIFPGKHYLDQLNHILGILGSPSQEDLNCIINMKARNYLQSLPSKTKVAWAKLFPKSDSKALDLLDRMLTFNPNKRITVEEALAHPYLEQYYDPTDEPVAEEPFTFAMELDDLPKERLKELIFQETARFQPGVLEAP

[16] = Fraction unbound in rat plasma; type: ADME, cell-free
[17] = molecular target: Mitogen-activated protein kinase 14 (Homo sapiens) (UniProt Q16539); assay: Inhibition of p38alpha at 10 uM
Sequence of Mitogen-activated protein kinase 14 (Homo sapiens) (Q16539 whole entry): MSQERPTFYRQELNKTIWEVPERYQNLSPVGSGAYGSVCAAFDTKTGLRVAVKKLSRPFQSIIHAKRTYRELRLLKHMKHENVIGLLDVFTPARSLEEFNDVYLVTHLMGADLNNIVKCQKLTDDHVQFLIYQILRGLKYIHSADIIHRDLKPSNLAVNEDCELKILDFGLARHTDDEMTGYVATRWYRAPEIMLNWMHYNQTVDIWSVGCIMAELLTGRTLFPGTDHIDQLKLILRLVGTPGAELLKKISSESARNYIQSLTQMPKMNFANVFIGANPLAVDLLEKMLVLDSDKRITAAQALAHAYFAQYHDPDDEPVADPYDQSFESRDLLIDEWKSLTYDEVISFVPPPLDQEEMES

[18] = Inhibition of PKA at 10 uM
[19] = molecular target: Protein kinase C alpha type (Homo sapiens) (UniProt P17252); assay: Inhibition of PKCalpha at 10 uM
[20] = molecular target: Epidermal growth factor receptor (Homo sapiens) (UniProt P00533); assay: Inhibition of EGFR at 10 uM
Sequence of Epidermal growth factor receptor (Homo sapiens) (P00533 whole entry): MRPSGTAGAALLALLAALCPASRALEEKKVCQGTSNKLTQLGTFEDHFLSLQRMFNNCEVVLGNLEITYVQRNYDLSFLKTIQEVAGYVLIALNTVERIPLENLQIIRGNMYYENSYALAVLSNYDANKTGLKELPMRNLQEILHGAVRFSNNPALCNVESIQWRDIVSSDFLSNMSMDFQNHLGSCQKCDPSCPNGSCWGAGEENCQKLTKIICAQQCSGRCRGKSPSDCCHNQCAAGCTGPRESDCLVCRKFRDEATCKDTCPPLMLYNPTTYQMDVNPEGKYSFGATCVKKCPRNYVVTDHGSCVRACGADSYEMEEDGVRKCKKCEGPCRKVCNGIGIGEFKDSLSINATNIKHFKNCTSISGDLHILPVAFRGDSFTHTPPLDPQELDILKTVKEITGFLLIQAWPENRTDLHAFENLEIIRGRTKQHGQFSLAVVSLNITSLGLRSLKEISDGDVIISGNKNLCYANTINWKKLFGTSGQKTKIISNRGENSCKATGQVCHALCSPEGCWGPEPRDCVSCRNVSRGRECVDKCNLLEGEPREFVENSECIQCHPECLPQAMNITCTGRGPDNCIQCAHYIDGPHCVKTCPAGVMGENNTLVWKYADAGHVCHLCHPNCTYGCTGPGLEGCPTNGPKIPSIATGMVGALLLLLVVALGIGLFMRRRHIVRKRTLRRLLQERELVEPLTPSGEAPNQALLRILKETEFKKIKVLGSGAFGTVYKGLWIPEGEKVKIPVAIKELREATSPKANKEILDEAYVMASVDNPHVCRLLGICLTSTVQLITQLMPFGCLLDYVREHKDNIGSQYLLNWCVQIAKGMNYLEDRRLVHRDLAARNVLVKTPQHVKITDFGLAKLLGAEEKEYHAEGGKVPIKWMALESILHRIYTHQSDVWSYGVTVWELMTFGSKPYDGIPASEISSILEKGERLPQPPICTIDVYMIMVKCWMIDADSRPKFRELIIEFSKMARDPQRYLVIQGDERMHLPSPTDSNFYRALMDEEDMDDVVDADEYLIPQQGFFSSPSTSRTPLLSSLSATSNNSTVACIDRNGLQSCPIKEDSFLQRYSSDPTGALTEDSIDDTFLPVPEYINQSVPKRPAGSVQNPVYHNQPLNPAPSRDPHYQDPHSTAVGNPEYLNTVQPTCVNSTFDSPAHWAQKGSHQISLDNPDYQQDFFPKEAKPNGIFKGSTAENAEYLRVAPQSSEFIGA

[21] = molecular target: Insulin receptor (Homo sapiens) (UniProt P06213); assay: Inhibition of insulin receptor at 10 uM
Sequence of Insulin receptor (Homo sapiens) (P06213 28-758 limits assumed): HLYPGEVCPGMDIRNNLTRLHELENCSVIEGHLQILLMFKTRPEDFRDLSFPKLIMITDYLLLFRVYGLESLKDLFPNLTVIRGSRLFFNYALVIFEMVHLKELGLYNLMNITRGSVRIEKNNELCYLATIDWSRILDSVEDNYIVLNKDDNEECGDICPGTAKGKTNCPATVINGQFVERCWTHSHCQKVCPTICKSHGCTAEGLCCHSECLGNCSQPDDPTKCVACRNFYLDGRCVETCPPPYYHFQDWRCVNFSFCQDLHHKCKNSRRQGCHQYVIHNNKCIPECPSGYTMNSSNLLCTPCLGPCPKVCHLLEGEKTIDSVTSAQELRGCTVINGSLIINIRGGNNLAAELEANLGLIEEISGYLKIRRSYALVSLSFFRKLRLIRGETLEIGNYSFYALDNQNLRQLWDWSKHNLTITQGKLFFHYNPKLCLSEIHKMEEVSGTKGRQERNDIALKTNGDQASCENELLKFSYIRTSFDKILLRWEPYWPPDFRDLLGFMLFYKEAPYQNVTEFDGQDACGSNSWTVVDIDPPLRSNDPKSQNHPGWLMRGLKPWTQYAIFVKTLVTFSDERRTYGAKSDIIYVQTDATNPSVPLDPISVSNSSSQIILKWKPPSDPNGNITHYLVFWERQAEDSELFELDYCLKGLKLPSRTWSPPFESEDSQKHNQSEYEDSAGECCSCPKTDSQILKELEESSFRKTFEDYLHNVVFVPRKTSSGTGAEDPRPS
Sequence of Insulin receptor (Homo sapiens) (P06213 763-1382 limits assumed): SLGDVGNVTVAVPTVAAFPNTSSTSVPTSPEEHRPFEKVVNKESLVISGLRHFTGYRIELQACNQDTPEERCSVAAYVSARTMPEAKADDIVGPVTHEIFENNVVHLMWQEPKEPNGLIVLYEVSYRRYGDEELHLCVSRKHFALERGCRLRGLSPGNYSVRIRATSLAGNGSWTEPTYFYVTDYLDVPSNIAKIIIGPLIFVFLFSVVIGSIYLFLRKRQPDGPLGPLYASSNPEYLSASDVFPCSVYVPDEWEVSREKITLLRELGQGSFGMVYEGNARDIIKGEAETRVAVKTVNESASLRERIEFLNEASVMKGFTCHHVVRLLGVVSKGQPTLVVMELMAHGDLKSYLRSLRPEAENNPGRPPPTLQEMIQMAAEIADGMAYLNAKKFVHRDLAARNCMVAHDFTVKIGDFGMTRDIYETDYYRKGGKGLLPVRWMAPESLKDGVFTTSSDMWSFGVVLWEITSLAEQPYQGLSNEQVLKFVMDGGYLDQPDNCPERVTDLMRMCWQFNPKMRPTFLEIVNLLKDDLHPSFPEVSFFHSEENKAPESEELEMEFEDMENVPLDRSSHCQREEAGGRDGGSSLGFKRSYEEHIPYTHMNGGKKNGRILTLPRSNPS

Rattus norvegicus [22] = assay: Induction of hyperthermia in Sprague-Dawley rat at 3 mg/kg, po after 1 hr; type: organism-based; set-up: dose 3 mg/kg, route oral; details: in vivo
[23] = molecular target: Voltage-gated L-type calcium channel (Rattus norvegicus, UniProt P22002+Q02485+P27732); assay: Inhibition of rat L-type calcium channel
[24] = AUC (0 to 24 hrs) in rat at 1 mg/kg, po; type: ADME, organism-based; set-up: time < 24 hr, dose 1 mg/kg, route oral; details: plasma
[25] = AUC (0 to 24 hrs) in rat at 10 mg/kg, po; type: ADME, organism-based; set-up: time < 24 hr, dose 10 mg/kg, route oral; details: plasma
[26] = AUC (0 to 24 hrs) in rat at 100 mg/kg, po; type: ADME, organism-based; set-up: time < 24 hr, dose 100 mg/kg, route oral; details: plasma
[27] = Cmax in rat at 1 mg/kg, po; type: ADME, organism-based; set-up: dose 1 mg/kg, route oral; details: in vivo
[28] = Cmax in rat at 10 mg/kg, po; type: ADME, organism-based; set-up: dose 10 mg/kg, route oral; details: in vivo
[29] = Cmax in rat at 100 mg/kg, po; type: ADME, organism-based; set-up: dose 100 mg/kg, route oral; details: in vivo
[30] = Tmax in rat at 1 mg/kg, po; type: ADME, organism-based; set-up: dose 1 mg/kg, route oral; details: in vivo
[31] = Tmax in rat at 10 mg/kg, po; type: ADME, organism-based; set-up: dose 10 mg/kg, route oral; details: in vivo
[32] = Tmax in rat at 100 mg/kg, po; type: ADME, organism-based; set-up: dose 100 mg/kg, route oral; details: in vivo
Rattus norvegicus [33] = assay: Analgesic activity in rat assessed as complete reversal of carrageenan-induced thermal hyperalgesia at 3 mg/kg, po administered 2 hrs after carrageenan challenge; type: functional, organism-based; set-up: dose 3 mg/kg
Rattus norvegicus [34] = assay: Analgesic activity in po dosed rat assessed as reversal of carrageenan-induced thermal hyperalgesia administered 2 hrs after carrageenan challenge; type: functional, organism-based
[35] = Plasma concentration in carrageenan treated rat at 3 mg/kg, po administered 2 hrs after carrageenan challenge measured after 1 hr; type: ADME, organism-based; set-up: dose 3 mg/kg, route oral
[36] = Plasma concentration in carrageenan treated rat at 1 mg/kg, po administered 2 hrs after carrageenan challenge measured after 1 hr; type: ADME, organism-based; set-up: dose 1 mg/kg, route oral
[37] = Plasma concentration in carrageenan treated rat at 0.3 mg/kg, po administered 2 hrs after carrageenan challenge measured after 1 hr; type: ADME, organism-based; set-up: dose 0.3 mg/kg, route oral
Rattus norvegicus [38] = assay: Analgesic activity against CFA-induced inflammatory pain in Sprague-Dawley rat assessed as reversal of decrease in weight bearing at 10 mg/kg, po qd for 3 days administered 24 hrs after CFA challenge; type: functional, organism-based; set-up: dose 10 mg/kg
[39] = Plasma concentration in complete Freund's adjuvant treated Sprague-Dawley rat at 1 mg/kg, po administered 24 hrs after CFA challenge after 2 hrs post dose; type: ADME, organism-based; set-up: dose 1 mg/kg, route oral
[40] = Plasma concentration in complete Freund's adjuvant treated Sprague-Dawley rat at 3 mg/kg, po administered 24 hrs after CFA challenge after 2 hrs post dose; type: ADME, organism-based; set-up: dose 3 mg/kg, route oral
[41] = Plasma concentration in complete Freund's adjuvant treated Sprague-Dawley rat at 10 mg/kg, po administered 24 hrs after CFA challenge after 2 hrs post dose; type: ADME, organism-based; set-up: dose 10 mg/kg, route oral
[42] = Plasma concentration in complete Freund's adjuvant treated Sprague-Dawley rat at 1 mg/kg, po qd for 2 days administered 24 hrs after CFA challenge after 2 hrs last post dose; type: ADME, organism-based; set-up: dose 1 mg/kg, route oral
[43] = Plasma concentration in complete Freund's adjuvant treated Sprague-Dawley rat at 3 mg/kg, po qd for 2 days administered 24 hrs after CFA challenge after 2 hrs last post dose; type: ADME, organism-based; set-up: dose 3 mg/kg, route oral
[44] = Plasma concentration in complete Freund's adjuvant treated Sprague-Dawley rat at 10 mg/kg, po qd for 2 days administered 24 hrs after CFA challenge after 2 hrs last post dose; type: ADME, organism-based; set-up: dose 10 mg/kg, route oral
[45] = Plasma concentration in complete Freund's adjuvant treated Sprague-Dawley rat at 1 mg/kg, po qd for 3 days administered 24 hrs after CFA challenge after 2 hrs last post dose; type: ADME, organism-based; set-up: dose 1 mg/kg, route oral
[46] = Plasma concentration in complete Freund's adjuvant treated Sprague-Dawley rat at 3 mg/kg, po qd for 3 days administered 24 hrs after CFA challenge after 2 hrs last post dose; type: ADME, organism-based; set-up: dose 3 mg/kg, route oral
[47] = Plasma concentration in complete Freund's adjuvant treated Sprague-Dawley rat at 10 mg/kg, po qd for 3 days administered 24 hrs after CFA challenge after 2 hrs last post dose; type: ADME, organism-based; set-up: dose 10 mg/kg, route oral
Rattus norvegicus [48] = assay: Induction of hyperthermia in Sprague-Dawley rat at 3 mg/kg, po after 10 hrs; type: organism-based; set-up: dose 3 mg/kg, route oral; details: in vivo
Rattus norvegicus [49] = assay: Induction of hyperthermia in Sprague-Dawley rat at 3 mg/kg, po qd for 4 days; type: organism-based; set-up: dose 3 mg/kg, route oral; details: in vivo, 96 h
Homo sapiens [50] = species on record: Homo sapiens; assay: Protein binding in human plasma; details: read-out: PPB (converted)
Homo sapiens [51] = species on record: Homo sapiens; assay: Fraction unbound in human plasma

Compound: FC(F)(F)c1ccc(Nc2ncnc3cc(-c4ncccc4C(F)(F)F)ccc23)nc1
- solubility at 4 h [1]: 0.033 mg/mL (≈ 75.8 µM)
- CL (Rattus norvegicus [2]): 4.2 (ml/min)/kg
- remaining at 10 min, 1 µM [3]: 91%

Compound: FC(F)(F)c1ccc(Nc2ccnc3cc(-c4ncccc4C(F)(F)F)ccc23)nc1
- solubility at 4 h [1]: 0.034 mg/mL (≈ 78.3 µM)
- IC50 [4]: 1.65 nM

Compound: FC(F)(F)c1ccc(Nc2ncnc3nc(-c4ncccc4C(F)(F)F)ncc23)cc1
- solubility at 4 h [1]: 0.004 mg/mL (≈ 9.17 µM)
- IC50 [4]: 665 nM

Compound: FC(F)(F)c1ccc(Nc2ccnc3nc(-c4ncccc4C(F)(F)F)ccc23)nc1
- solubility at 4 h [1]: 0.04 mg/mL (≈ 91.9 µM)
- LBF (Rattus norvegicus [5]): 45%
- Tmax [6]: 1.1 h
- half-life [7]: 1.4 h
- clearance [8]: 2.04 L/h/kg
- Vd [9]: 3.9 L/kg
- bioavailability [10]: 52%
- solubility thermodynamic [11]: 0.002 mg/mL (≈ 4.59 µM)
- remaining at 10 min, 1 µM [3]: 100%
- Papp (MDR1): 298 nm/s
- Ratio (LLC-PK1): 1.7
- IC50 [12]: 3.25 nM
- fraction unbound [13]: 0.107
- Kp at 1 h [14]: 0.3
- inhibition at 10 µM (hERG (KCNH2)): 47%
- IC50 [15]: 980 nM
- fraction unbound [16]: 0.107
- inhibition [17]: inactive
- inhibition [18]: inactive
- inhibition [19]: inactive
- inhibition [20]: inactive
- inhibition [21]: inactive
- Activity (Rattus norvegicus [22]): Non-toxic
- IC50 [23]: 3000 nM
- AUC(0-t) at 24 h [24]: 0.6 µM·h
- AUC(0-t) at 24 h [25]: 22.6 µM·h
- AUC(0-t) at 24 h [26]: 204 µM·h
- Cmax [27]: 0.24 µM
- Cmax [28]: 2.87 µM
- Cmax [29]: 12.9 µM
- Tmax [30]: 1.1 h
- Tmax [31]: 3.33 h
- Tmax [32]: 6 h
- Activity (Rattus norvegicus [33]): Active
- Activity (Rattus norvegicus [34]): Dose-dependent effect
- concentration at 1 h [35]: 1.4 µM
- concentration at 1 h [36]: 0.3 µM
- concentration at 1 h [37]: 0.06 µM
- Activity (Rattus norvegicus [38]): Active
- concentration at 2 h [39]: 0.1 µM
- concentration at 2 h [40]: 0.23 µM
- concentration at 2 h [41]: 2.3 µM
- concentration at 2 h [42]: 0.39 µM
- concentration at 2 h [43]: 1.33 µM
- concentration at 2 h [44]: 5.23 µM
- concentration at 2 h [45]: 0.38 µM
- concentration at 2 h [46]: 0.93 µM
- concentration at 2 h [47]: 3.26 µM
- Activity (Rattus norvegicus [48]): Non-toxic
- Activity (Rattus norvegicus [49]): Non-toxic
- fraction unbound (Homo sapiens [50]): 0.065
- fraction unbound (Homo sapiens [51]): 0.065
- IC50 [4]: 2.2 nM

Compound: FC(F)(F)c1ccc(Nc2ncnc3cc(-c4ncccc4C(F)(F)F)cnc23)cc1
- solubility at 4 h [1]: 0.006 mg/mL (≈ 13.8 µM)
- IC50 [4]: 0.63 nM
